The test system of one series is MCF7. The series can be described thus: Antiproliferative activity against human MCF7 cells after 72 hrs by MTT assay. It is filed as functional, cell-based. Conditions: MCF7, 72 h. (In general: Tetrazolium dyes change colour on reduction, which living cells bring about.)
The nature of series [1]: Solubility of the compound in water. It is filed as physicochemical. Conditions: buffer.
The next series concerns PC-3. The series can be described thus: Antiproliferative activity against human PC3 cells after 72 hrs by MTT assay. The series is classed as functional, cell-based. Conditions: PC-3, 72 h. In short, it runs like this: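 Cells grown in MEM with 10% FBS. About 4×10³ cells per well seeded and incubated 24 h at 37 °C, 5% CO₂. Compounds added at indicated final concentrations for 72 h. MTT at 5 µg/mL final for 4 h at 37 °C. Formazan dissolved in DMSO, absorbance read at 492 nm with 630 nm reference. Tested three times; IC50 is the mean of two determinations.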

In another series the test system is A549. The experiment in a line: Antiproliferative activity against human A549 cells after 72 hrs by MTT assay. The series is classed as functional, cell-based. To be noted: A549, 72 h.
Series [2] has as its target Epidermal growth factor receptor (Homo sapiens, UniProt P00533, T790M). The experiment in a line: Inhibition of wild type EGFR T790M mutant (unknown origin) using FAM-labeled peptide substrate after 10 mins by mobility shift assay.
Series [3] concerns the target Epidermal growth factor receptor (Homo sapiens, UniProt P00533). The series can be described thus: Inhibition of wild type EGFR (unknown origin) using FAM-labeled peptide substrate after 10 mins by mobility shift assay.

IC50 and solubility data for 43 molecules are collected here from ChEMBL document CHEMBL4152264, “Design, synthesis, antiproliferative activity and docking studies of quinazoline derivatives bearing 2,3-dihydro-indole or 1,2,3,4-tetrahydroquinoline as potential EGFR inhibitors” (Eur J Med Chem, 2018).

Epidermal growth factor receptor (Homo sapiens, UniProt P00533, T790M), sequence (P00533 25-1210 T790M limits assumed): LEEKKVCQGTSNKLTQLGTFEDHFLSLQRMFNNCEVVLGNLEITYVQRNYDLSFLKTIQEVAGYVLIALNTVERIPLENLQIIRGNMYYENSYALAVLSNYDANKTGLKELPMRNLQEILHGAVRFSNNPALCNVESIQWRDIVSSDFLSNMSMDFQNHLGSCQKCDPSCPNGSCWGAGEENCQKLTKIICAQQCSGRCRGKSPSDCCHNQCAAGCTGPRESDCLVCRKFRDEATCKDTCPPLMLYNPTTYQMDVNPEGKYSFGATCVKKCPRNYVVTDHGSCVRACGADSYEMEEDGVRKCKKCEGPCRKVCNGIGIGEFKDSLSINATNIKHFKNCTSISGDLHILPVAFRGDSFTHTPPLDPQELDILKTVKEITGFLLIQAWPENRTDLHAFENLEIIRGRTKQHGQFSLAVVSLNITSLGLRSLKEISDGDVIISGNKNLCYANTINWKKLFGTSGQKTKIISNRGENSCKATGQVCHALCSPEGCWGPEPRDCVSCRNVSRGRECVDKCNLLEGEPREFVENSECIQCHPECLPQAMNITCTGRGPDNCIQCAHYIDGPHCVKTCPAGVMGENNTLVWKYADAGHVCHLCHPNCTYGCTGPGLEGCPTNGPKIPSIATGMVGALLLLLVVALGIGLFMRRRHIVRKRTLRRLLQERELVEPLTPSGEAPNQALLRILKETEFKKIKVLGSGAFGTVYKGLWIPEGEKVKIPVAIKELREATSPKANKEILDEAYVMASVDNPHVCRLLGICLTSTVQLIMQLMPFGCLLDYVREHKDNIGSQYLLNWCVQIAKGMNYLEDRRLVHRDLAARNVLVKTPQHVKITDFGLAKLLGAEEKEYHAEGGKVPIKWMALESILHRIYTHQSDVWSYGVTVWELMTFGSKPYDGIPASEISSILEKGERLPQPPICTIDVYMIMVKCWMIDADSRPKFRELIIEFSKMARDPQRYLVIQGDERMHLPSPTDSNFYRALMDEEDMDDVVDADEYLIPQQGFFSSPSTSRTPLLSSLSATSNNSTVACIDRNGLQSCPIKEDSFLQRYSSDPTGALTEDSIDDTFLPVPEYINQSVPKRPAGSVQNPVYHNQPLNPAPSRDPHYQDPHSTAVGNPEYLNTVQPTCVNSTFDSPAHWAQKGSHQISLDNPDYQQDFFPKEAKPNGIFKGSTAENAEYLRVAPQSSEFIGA
Epidermal growth factor receptor (Homo sapiens, UniProt P00533), sequence (P00533 whole entry): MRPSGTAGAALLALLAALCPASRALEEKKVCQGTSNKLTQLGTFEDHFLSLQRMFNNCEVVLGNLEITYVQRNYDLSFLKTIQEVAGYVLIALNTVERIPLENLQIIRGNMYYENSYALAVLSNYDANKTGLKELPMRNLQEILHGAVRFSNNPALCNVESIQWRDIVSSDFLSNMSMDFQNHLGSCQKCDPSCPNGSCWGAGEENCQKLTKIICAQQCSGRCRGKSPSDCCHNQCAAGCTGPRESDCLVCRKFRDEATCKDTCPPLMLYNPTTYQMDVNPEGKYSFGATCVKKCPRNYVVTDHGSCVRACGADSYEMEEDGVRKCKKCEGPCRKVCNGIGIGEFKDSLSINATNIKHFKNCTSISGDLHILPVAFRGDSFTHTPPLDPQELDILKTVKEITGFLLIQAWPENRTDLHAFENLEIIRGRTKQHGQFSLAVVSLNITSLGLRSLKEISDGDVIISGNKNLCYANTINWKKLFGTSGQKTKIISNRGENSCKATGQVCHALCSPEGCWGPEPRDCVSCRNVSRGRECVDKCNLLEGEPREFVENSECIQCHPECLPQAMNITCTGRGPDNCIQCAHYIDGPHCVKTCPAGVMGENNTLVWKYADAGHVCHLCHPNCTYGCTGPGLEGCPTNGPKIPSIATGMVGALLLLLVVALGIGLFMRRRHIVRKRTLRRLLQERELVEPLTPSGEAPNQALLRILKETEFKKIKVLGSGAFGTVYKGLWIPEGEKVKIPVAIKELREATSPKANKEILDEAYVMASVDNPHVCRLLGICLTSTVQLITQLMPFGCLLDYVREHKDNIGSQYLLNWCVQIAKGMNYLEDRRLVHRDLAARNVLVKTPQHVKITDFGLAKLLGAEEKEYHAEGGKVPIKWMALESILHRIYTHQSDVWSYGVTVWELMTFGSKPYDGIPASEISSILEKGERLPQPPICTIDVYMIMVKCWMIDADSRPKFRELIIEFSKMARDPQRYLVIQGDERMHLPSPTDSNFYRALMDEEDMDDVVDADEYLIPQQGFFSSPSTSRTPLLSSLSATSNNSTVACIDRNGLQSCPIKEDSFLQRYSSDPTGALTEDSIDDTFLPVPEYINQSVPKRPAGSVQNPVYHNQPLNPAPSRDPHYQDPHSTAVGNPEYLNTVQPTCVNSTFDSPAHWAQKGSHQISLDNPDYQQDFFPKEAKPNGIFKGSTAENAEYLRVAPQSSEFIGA

Usually IC50 stands for the concentration that gives 50% inhibition. `C/C=C/C(=O)Nc1cc2c(N3CCCc4ccccc43)ncnc2cc1OC`: the figures for the IC50 in the series with MCF7, with PC-3 and in the series on A549 were 12.7 µM, 7.52 µM and 8.19 µM, respectively. In addition, the solubility result in series [1] is given as “Insoluble”.
`COc1cc2ncnc(N3CCCc4ccccc43)c2cc1NC(=O)C=C(C)C`: the IC50 with MCF7 stood at 6.87 µM; with PC-3, 6.13 µM; with A549 it was 5.41 µM. The solubility result in series [1] was “Insoluble”.
With `O=C(/C=C/CN1CCC(CO)CC1)Nc1cc2c(N3CCCc4ccccc43)ncnc2cc1O[C@@H]1CCOC1`, the IC50 in the series on MCF7 turned out to be 4.96 µM; in the series on PC-3, 5.46 µM; in the series on A549, 5.3 µM.
For the molecule `C/C=C/C(=O)Nc1cc2c(N3CCc4ccccc43)ncnc2cc1OC`, the IC50 in the series with MCF7 amounted to 4.03 µM; in the series with PC-3 it was 8.12 µM; with A549, 8.29 µM. In series [1], the solubility entry was “Insoluble”.
The matching figures for `CCC/C=C/C(=O)Nc1cc2c(N3CCc4ccccc43)ncnc2cc1O[C@@H]1CCOC1`: 4.55 µM, 9.23 µM, 9.11 µM and “Insoluble”.
With `COc1cc2ncnc(N3CCc4ccccc43)c2cc1NC(=O)/C=C/CN1CCOCC1`, the results for the IC50 in the series on MCF7, in the series on PC-3 and in the series with A549 were 8.45 µM, 8.29 µM and 9.25 µM, respectively.
On the same counts, the results for `CN1CCN(C/C=C/C(=O)Nc2cc3c(N4CCCc5ccccc54)ncnc3cc2O[C@@H]2CCOC2)CC1` are 7.18 µM, 9.45 µM and 5.87 µM.
As for `C=C(C)C(=O)Nc1cc2c(N3CCc4ccccc43)ncnc2cc1O[C@@H]1CCOC1`, the IC50 worked out at 14.7 µM in the series on MCF7, 4.91 µM with PC-3 and 16.6 µM in the series on A549. The solubility entry in series [1] is recorded as “Insoluble”.
`CCN(CC)C/C=C/C(=O)Nc1cc2c(N3CCc4ccccc43)ncnc2cc1O[C@@H]1CCOC1`: the IC50 in the series on MCF7 is 4.98 µM; in the series on PC-3, 5.78 µM; with A549, 5.22 µM.
As to `COc1cc2ncnc(N3CCc4ccccc43)c2cc1NC(=O)/C=C/CN1CCCC1`, the IC50 in series [2] was 0.034 µM; in series [3], 0.003 µM; in the series with MCF7 it was 1.51 µM; with PC-3, 2.62 µM; in the series with A549, 1.21 µM.
With `CCC/C=C/C(=O)Nc1cc2c(N3CCc4ccccc43)ncnc2cc1OC`, the IC50 in the series with MCF7 worked out at 3.16 µM; in the series with PC-3 it was 4.24 µM; in the series on A549, 2.92 µM. Moreover, the solubility result in series [1] is given as “Insoluble”.
Regarding `CCN(CC)C/C=C/C(=O)Nc1cc2c(N3CCCc4ccccc43)ncnc2cc1O[C@@H]1CCOC1`, the 50% inhibitory concentration (IC50) turned out to be 3.87 µM with MCF7, 4.27 µM with PC-3 and 5.65 µM with A549.
Regarding `O=C(/C=C/CN1CCCCC1)Nc1cc2c(N3CCc4ccccc43)ncnc2cc1O[C@@H]1CCOC1`, the IC50 came out at 1.89 µM with MCF7, 4.51 µM with PC-3 and 4.66 µM in the series on A549.
`COc1cc2ncnc(N3CCc4ccccc43)c2cc1NC(=O)/C=C/CN1CCN(C)CC1`: the IC50 is 6.43 µM in the series on MCF7, 9.18 µM with PC-3 and 5.36 µM in the series with A549.
Regarding `COc1cc2ncnc(N3CCCc4ccccc43)c2cc1NC(=O)/C=C/C(C)C`, the IC50 in the series with MCF7 worked out at 4.29 µM; in the series with PC-3, 8.43 µM; with A549 it was 3.45 µM. For the same molecule, in series [1], the solubility result was “Insoluble”.
Consider `CC/C=C/C(=O)Nc1cc2c(N3CCCc4ccccc43)ncnc2cc1OC`, for which the IC50 came out at 2.87 µM in the series with MCF7, 6.31 µM in the series on PC-3 and 5.03 µM with A549. In series [1], the solubility entry is on record as “Insoluble”.
The matching figures for `C/C=C/C(=O)Nc1cc2c(N3CCCc4ccccc43)ncnc2cc1O[C@@H]1CCOC1`: 5.93 µM, 9.35 µM, 10.8 µM and “Insoluble”.
Turning to `CC(C)=CC(=O)Nc1cc2c(N3CCc4ccccc43)ncnc2cc1O[C@@H]1CCOC1`, the IC50 in the series with MCF7 was found to be 15.7 µM; in the series with PC-3, 4.62 µM; with A549, 3.67 µM. In addition, in series [1], the solubility entry was “Insoluble”.
As to `CC(C)/C=C/C(=O)Nc1cc2c(N3CCc4ccccc43)ncnc2cc1O[C@@H]1CCOC1`, the IC50 in the series on MCF7 was found to be 9.88 µM; in the series with PC-3, 11.2 µM; in the series on A549, 8.52 µM. For the same molecule, the solubility entry in series [1] is “Insoluble”.
Take `COc1cc2ncnc(N3CCc4ccccc43)c2cc1NC(=O)/C=C/CN1CCCCC1`: the IC50 was 0.115 µM in series [2]; 0.0454 µM in series [3]; 1.68 µM in the series with MCF7; 4.18 µM with PC-3; 2.54 µM in the series on A549.
Regarding `CC/C=C/C(=O)Nc1cc2c(N3CCCc4ccccc43)ncnc2cc1O[C@@H]1CCOC1`, the IC50 with MCF7 is 14.4 µM; with PC-3, 14.3 µM; in the series with A549, 14.1 µM. For the same molecule, the solubility result in series [1] is on record as “Insoluble”.
As for `O=C(/C=C/CN1CCC(CO)CC1)Nc1cc2c(N3CCc4ccccc43)ncnc2cc1O[C@@H]1CCOC1`, the IC50 in the series on MCF7 amounted to 4.69 µM; in the series with PC-3, 3.31 µM; in the series with A549, 3.67 µM.
For the molecule `O=C(/C=C/CN1CCCC1)Nc1cc2c(N3CCCc4ccccc43)ncnc2cc1O[C@@H]1CCOC1`, the values for the IC50 in the series on MCF7, in the series on PC-3 and in the series on A549 were 4.25 µM, 5.78 µM and 6.51 µM, respectively.
The matching figures for `O=C(/C=C/CN1CCCCC1)Nc1cc2c(N3CCCc4ccccc43)ncnc2cc1O[C@@H]1CCOC1`: 4.45 µM, 3.63 µM and 3.67 µM.
On to `COc1cc2ncnc(N3CCc4ccccc43)c2cc1NC(=O)C=C(C)C`, for which the results for the IC50 in the series with MCF7, in the series with PC-3 and in the series with A549 were 6.39 µM, 7.84 µM and 6.27 µM, respectively. In series [1], the solubility entry is recorded as “Insoluble”.
In the case of `COc1cc2ncnc(N3CCCc4ccccc43)c2cc1NC(=O)/C=C/CN1CCCCC1`, the IC50 came out at 3.93 µM in the series on MCF7, 5.78 µM with PC-3 and 2.88 µM in the series with A549.
Take `COc1cc2ncnc(N3CCc4ccccc43)c2cc1NC(=O)/C=C/C(C)C`: the IC50 in the series on MCF7 was found to be 6.78 µM; in the series with PC-3, 6.53 µM; in the series on A549, 6.41 µM. In addition, the solubility entry in series [1] is “Insoluble”.
As to `COc1cc2ncnc(N3CCCc4ccccc43)c2cc1NC(=O)/C=C/CN1CCC(CO)CC1`, the values for the IC50 in the series on MCF7, in the series with PC-3 and in the series with A549 were 5.74 µM, 7.15 µM and 6.97 µM, respectively.
As to `C=CC(=O)Nc1cc2c(N3CCc4ccccc43)ncnc2cc1OC`, the IC50 in the series on MCF7 came out at 11.7 µM; in the series on PC-3, 5.94 µM; in the series with A549, 5.58 µM. The solubility result in series [1] was “Insoluble”.
Turning to `CCN(CC)C/C=C/C(=O)Nc1cc2c(N3CCc4ccccc43)ncnc2cc1OC`, the figures for the IC50 in the series on MCF7, in the series on PC-3 and in the series with A549 were 1.99 µM, 3.69 µM and 1.69 µM, respectively.
For the molecule `CC(C)=CC(=O)Nc1cc2c(N3CCCc4ccccc43)ncnc2cc1O[C@@H]1CCOC1`, the IC50 with MCF7 stood at 11.1 µM; in the series on PC-3, 9.02 µM; with A549, 7.91 µM. The solubility entry in series [1] is given as “Insoluble”.
`CC/C=C/C(=O)Nc1cc2c(N3CCc4ccccc43)ncnc2cc1O[C@@H]1CCOC1`: the figures for the IC50 in the series with MCF7, in the series on PC-3 and with A549 were 8.84 µM, 9.59 µM and 10.9 µM, respectively. In addition, the solubility entry in series [1] is given as “Insoluble”.
On to `CCN(CC)C/C=C/C(=O)Nc1cc2c(N3CCCc4ccccc43)ncnc2cc1OC`, for which the IC50 is 5.31 µM with MCF7, 6.89 µM in the series with PC-3 and 6.41 µM in the series with A549.
`COc1cc2ncnc(N3CCCc4ccccc43)c2cc1NC(=O)/C=C/CN1CCN(C)CC1`: the half-inhibitory concentration (IC50) in the series on MCF7 turned out to be 8.56 µM; with PC-3, 6.26 µM; with A549, 7.83 µM.
As to `COc1cc2ncnc(N3CCc4ccccc43)c2cc1NC(=O)/C=C/CN(C)C`, the values for the IC50 in the series on MCF7, in the series on PC-3 and in the series with A549 were 3.37 µM, 2.19 µM and 2.04 µM, respectively.
`CN(C)C/C=C/C(=O)Nc1cc2c(N3CCCc4ccccc43)ncnc2cc1O[C@@H]1CCOC1`: the values for the IC50 in the series on MCF7, with PC-3 and in the series with A549 were 2.85 µM, 4.17 µM and 2.32 µM, respectively.
On the same counts, the results for `COc1cc2ncnc(N3CCCc4ccccc43)c2cc1NC(=O)/C=C/CN1CCCC1` are 3.19 µM, 1.74 µM and 2.23 µM.
On the same counts, the results for `O=C(/C=C/CN1CCCC1)Nc1cc2c(N3CCc4ccccc43)ncnc2cc1O[C@@H]1CCOC1` are 2.31 µM, 1.51 µM and 2.23 µM.
Regarding `C=CC(=O)Nc1cc2c(N3CCc4ccccc43)ncnc2cc1O[C@@H]1CCOC1`, the IC50 with MCF7 came out at 5.95 µM; in the series on PC-3, 2.71 µM; with A549, 9.32 µM. Besides, in series [1], the solubility result was “Insoluble”.
Consider `CN1CCN(C/C=C/C(=O)Nc2cc3c(N4CCc5ccccc54)ncnc3cc2O[C@@H]2CCOC2)CC1`, for which the IC50 worked out at 5.35 µM with MCF7, 4.21 µM in the series with PC-3 and 6.09 µM in the series with A549.
Turning to `C=C(C)C(=O)Nc1cc2c(N3CCc4ccccc43)ncnc2cc1OC`, the IC50 is 11.1 µM with MCF7, 4.83 µM in the series on PC-3 and 7.32 µM in the series on A549. The solubility entry in series [1] is listed as “Insoluble”.
As to `CC(C)/C=C/C(=O)Nc1cc2c(N3CCCc4ccccc43)ncnc2cc1O[C@@H]1CCOC1`, the IC50 turned out to be 4.68 µM with MCF7, 8.51 µM in the series on PC-3 and 6.82 µM with A549. In series [1], the solubility entry is reported as “Insoluble”.
On to `CCC/C=C/C(=O)Nc1cc2c(N3CCCc4ccccc43)ncnc2cc1O[C@@H]1CCOC1`, for which the IC50 in the series on MCF7 was 4.23 µM; in the series with PC-3 it was 11.8 µM; in the series with A549, 7.32 µM. Also, the solubility result in series [1] was “Insoluble”.
